# Assay results as given in ChEMBL document CHEMBL1124850, “Synthesis and antibacterial activity of thiazolo-, oxazolo-, and imidazolo[3,2-a][1,8]naphthyridinecarboxylic acids” (J Med Chem, 1990).
# Legend:
# [1] = system: Pseudomonas cepacia (Burkholderia cepacia); assay: Activity against Pseudomonas cepacia (IID-1341)
# Escherichia coli [2] = assay: Activity against Escherichia coli (KC-14); type: functional
# Outline: (§1)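 Agar dilution MIC: serial 2-fold dilutions in Mueller-Hinton agar, inoculum about 10^6 CFU/mL, incubated at 37 °C for 18 h. The MIC is the lowest concentration that prevents visible bacterial growth.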
# Klebsiella pneumoniae = assay: Activity against Klebsiella pneumoniae (PCI-602); type: functional
# Outline: as §1
# [3] = system: Staphylococcus epidermidis; assay: Activity against Staphylococcus epidermidis (IAM 1296); type: functional
# Outline: as §1
# Escherichia coli [4] = assay: Activity against Escherichia coli (K-12 C600); type: functional
# Outline: as §1
# [5] = system: Acinetobacter calcoaceticus; assay: Activity against Acinetobacter calcoaceticus (AC54); type: functional
# Outline: as §1
# Klebsiella aerogenes = assay: Activity against Enterobacter aerogenes (ATCC 13048); type: functional
# Outline: as §1
# Enterococcus faecalis = assay: Activity against Streptococcus faecalis (IID 682); type: functional
# Outline: as §1
# Bacillus subtilis = assay: Activity against Bacillus subtilis (ATCC 6633); type: functional
# Outline: as §1
# Pseudomonas aeruginosa = assay: Activity against Pseudomonas aeruginosa (E-2); type: functional
# Outline: as §1
# Staphylococcus aureus [6] = assay: Activity against Staphylococcus aureus (IID 803); type: functional
# Outline: as §1
# Nucleic Acid = assay: Inhibitory effect on DNA gyrase supercoiling activity from Escherichia coli K-12 C600; type: functional
# Staphylococcus aureus [7] = assay: Activity against Staphylococcus aureus (FDA207PJC-1); type: functional
# Outline: as §1
# Burkholderia cepacia = assay: Activity against Pseudomonas cepacia (IID-1341); type: functional
# Outline: as §1
SMILES,MIC [1] [µg/mL],MIC (Escherichia coli [2]) [µg/mL],MIC (Klebsiella pneumoniae) [µg/mL],MIC [3] [µg/mL],MIC (Escherichia coli [4]) [µg/mL],MIC [5] [µg/mL],MIC (Klebsiella aerogenes) [µg/mL],MIC (Enterococcus faecalis) [µg/mL],MIC (Bacillus subtilis) [µg/mL],MIC (Pseudomonas aeruginosa) [µg/mL],MIC (Staphylococcus aureus [6]) [µg/mL],IC50 (Nucleic Acid) [µg/mL],MIC (Staphylococcus aureus [7]) [µg/mL],MIC (Burkholderia cepacia) [µg/mL]
CC1COc2c(C(=O)O)c(=O)c3cc(F)c(N4CCN(C)CC4)nc3n21 (centres undefined),> 25,6.25,0.78,> 25,12.5,> 25,6.25,> 25,3.13,> 25,12.5,6.11,12.5,–
CN1CCN(c2nc3c(cc2F)c(=O)c(C(=O)O)c2n3CCN2C)CC1,–,50,6.25,100,50,100,50,100,25,100,100,> 25,100,100
CN1CCN(c2nc3c(cc2F)c(=O)c(C(=O)O)c2n3CCS2)CC1,–,0.2,0.05,1.56,0.2,0.39,0.2,6.25,0.1,1.56,0.39,0.52,0.39,3.13
CCn1cc(C(=O)O)c(=O)c2cc(F)c(N3CCNCC3)nc21 [ENOXACIN],–,0.2,0.1,3.13,0.2,3.13,0.2,3.13,0.2,1.56,0.78,–,0.78,6.25
CC1COc2c(N3CCN(C)CC3)c(F)cc3c(=O)c(C(=O)O)cn1c23 (centres undefined) [OFLOXACIN],–,0.1,0.05,0.78,0.2,0.39,0.1,1.56,0.1,1.56,0.39,0.59,0.39,6.25
